From ChEMBL document CHEMBL3758165, “In vitro interactions between anidulafungin and nonsteroidal anti-inflammatory drugs on biofilms of Candida spp” (2016)

Assays:
Type in all cases: functional
Candida albicans [1] = assay: Antibiofilm activity against Candida albicans ATCC 90028 by two dimensional checkerboard dilution method in presence of aspirin
Procedure, shortened: (§1)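 Preformed 48 h disk biofilms (RPMI 1640, MOPS pH 7, 37 °C), PBS-washed, exposed 24 h at 37 °C on rocker to two-dimensional checkerboard of anidulafungin plus NSAID in RPMI; NSAID final 0.1 µM to 100 mM. XTT reduction at 490 nm; SMIC = combination giving 50% metabolic reduction versus drug-free control; FIC index calculated; triplicate on different days.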

Candida albicans [2] = assay: Antibiofilm activity against Candida albicans ATCC 90028 assessed as fractional inhibitory concentration by two dimensional checkerboard dilution method in presence of ibuprofen; procedure, shortened: as §1
Candida albicans [3] = assay: Antibiofilm activity against Candida albicans 17a18 after 48 hrs by XTT reduction assay relative to control; set-up: scale not given: the % may be the effect or the level left
Procedure, shortened: (§2)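 Biofilms grown on autoclaved PVC disks: 1·10^6 cfu ml-1 cells, adhesion 1.5 h at 37 °C shaking 100 rpm, PBS wash, then 48 h at 37 °C in RPMI 1640 (MOPS, pH 7). Metabolic activity read by XTT–menadione reduction, 2 h at 37 °C, supernatant formazan at 490 nm, relative to drug-free control; triplicate on different days.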

[4] = test system: Meyerozyma guilliermondii; assay: Antibiofilm activity against Candida guilliermondii a410 by two dimensional checkerboard dilution method in presence of aspirin
Procedure, shortened: (§3)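 Biofilms were grown on PVC disks from 2 ml of a 1·10^6 cfu/ml cell suspension. Adhesion ran 1.5 h at 37 °C with shaking at 100 rpm. Disks were PBS-washed, then matured 48 h at 37 °C in RPMI 1640 (MOPS, pH 7). Biofilms were washed again and given 24 h at 37 °C of anidulafungin/NSAID checkerboard combinations (NSAID final 0.1 µM–100 mM). Read-out was XTT-menadione (2 h, 37 °C, 490 nm). SMIC was defined as 50% reduction versus drug-free control, from which FICI was calculated. Triplicates were run on different days.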

Candida albicans [5] = assay: Antibiofilm activity against Candida albicans ATCC 10231 after 48 hrs by XTT reduction assay relative to control; set-up: scale not given: the % may be the effect or the level left; procedure, shortened: as §2
Candida albicans [6] = assay: Antibiofilm activity against Candida albicans ATCC 24433 assessed as fractional inhibitory concentration by two dimensional checkerboard dilution method in presence of aspirin; procedure, shortened: as §1
Candida albicans [7] = assay: Antibiofilm activity against Candida albicans ATCC 10231 by two dimensional checkerboard dilution method
Procedure, shortened: (§4)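 Biofilms grown on sterilized PVC disks: 1·10^6 cfu/ml Candida cells adhered for 1.5 h at 37 °C with shaking, washed with PBS, then matured 48 h at 37 °C in RPMI 1640 (MOPS, pH 7). Preformed biofilms were washed and exposed to drug, alone or in two-dimensional checkerboard combination, in RPMI 1640 for 24 h at 37 °C on a rocker.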

Candida albicans [8] = assay: Antibiofilm activity against Candida albicans 17a18 assessed as fractional inhibitory concentration by two dimensional checkerboard dilution method in presence of ibuprofen; procedure, shortened: as §1
[9] = test system: Meyerozyma guilliermondii; assay: Antibiofilm activity against Candida guilliermondii a410 assessed as fractional inhibitory concentration by two dimensional checkerboard dilution method in presence of ibuprofen; procedure, shortened: as §3
Nakaseomyces glabratus [10] = assay: Antibiofilm activity against Candida glabrata ATCC 15126 by two dimensional checkerboard dilution method in presence of ibuprofen; procedure, shortened: as §1
Candida albicans [11] = assay: Antibiofilm activity against Candida albicans ATCC 24433 assessed as fractional inhibitory concentration by two dimensional checkerboard dilution method in presence of ibuprofen; procedure, shortened: as §1
Nakaseomyces glabratus [12] = assay: Antibiofilm activity against Candida glabrata 18a10 by two dimensional checkerboard dilution method in presence of aspirin; procedure, shortened: as §1
Candida albicans [13] = assay: Antibiofilm activity against Candida albicans ATCC 24433 by two dimensional checkerboard dilution method in presence of diclofenac; procedure, shortened: as §1
Nakaseomyces glabratus [14] = assay: Antibiofilm activity against Candida glabrata 18a10 by two dimensional checkerboard dilution method; procedure, shortened: as §4
Nakaseomyces glabratus [15] = assay: Antibiofilm activity against Candida glabrata ATCC 15126 assessed as fractional inhibitory concentration by two dimensional checkerboard dilution method in presence of aspirin; procedure, shortened: as §1
Candida albicans [16] = assay: Antibiofilm activity against Candida albicans ATCC 24433 by two dimensional checkerboard dilution method in presence of aspirin; procedure, shortened: as §1
Candida albicans [17] = assay: Antibiofilm activity against Candida albicans ATCC 10231 by two dimensional checkerboard dilution method in presence of ibuprofen; procedure, shortened: as §1
Nakaseomyces glabratus [18] = assay: Antibiofilm activity against Candida glabrata ATCC 15126 assessed as fractional inhibitory concentration by two dimensional checkerboard dilution method in presence of ibuprofen; procedure, shortened: as §1
Candida albicans [19] = assay: Antibiofilm activity against Candida albicans ATCC 10231 assessed as fractional inhibitory concentration by two dimensional checkerboard dilution method in presence of anidulafungin
Procedure, shortened: (§5)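 Biofilms grown on PVC disks: 1·10^6 cfu/ml in RPMI 1640 (MOPS, pH 7), 1.5 h adhesion at 37 °C with shaking, PBS wash, 48 h maturation at 37 °C. Preformed biofilms exposed 24 h at 37 °C to anidulafungin/NSAID checkerboard combinations in RPMI. XTT-menadione reduction read at 490 nm. SMIC = 50% metabolic reduction versus drug-free control. Triplicate runs on different days; FIC index calculated.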

Candida albicans [20] = assay: Antibiofilm activity against Candida albicans 17a18 by two dimensional checkerboard dilution method in presence of anidulafungin; procedure, shortened: as §4
Nakaseomyces glabratus [21] = assay: Antibiofilm activity against Candida glabrata 18a10 assessed as fractional inhibitory concentration by two dimensional checkerboard dilution method in presence of anidulafungin; procedure, shortened: as §5
[22] = test system: Meyerozyma guilliermondii; assay: Potentiation of anidulafungin-induced antibiofilm activity against Candida guilliermondii ATCC 6260 assessed as anidulafungin-fractional inhibitory concentration index by two dimensional checkerboard dilution method; procedure, shortened: as §5
[23] = test system: Meyerozyma guilliermondii; assay: Antibiofilm activity against Candida guilliermondii a410 at 1 mM after 24 hrs by XTT reduction assay relative to control; set-up: scale not given: the % may be the effect or the level left; procedure, shortened: as §4
Candida albicans [24] = assay: Potentiation of anidulafungin-induced antibiofilm activity against Candida albicans 17a18 assessed as anidulafungin-fractional inhibitory concentration index by two dimensional checkerboard dilution method; procedure, shortened: as §5
Candida albicans [25] = assay: Potentiation of anidulafungin-induced antibiofilm activity against Candida albicans 17a18 at 0.1 uM to 100 mM after 48 hrs by XTT reduction assay relative to control; set-up: scale not given: the % may be the effect or the level left; procedure, shortened: as §4
Candida albicans [26] = assay: Antibiofilm activity against Candida albicans ATCC 90028 at 1 mM after 24 hrs by XTT reduction assay relative to control; set-up: scale not given: the % may be the effect or the level left; procedure, shortened: as §4
Candida albicans [27] = assay: Potentiation of anidulafungin-induced antibiofilm activity against Candida albicans ATCC 90028 assessed as anidulafungin-fractional inhibitory concentration index by two dimensional checkerboard dilution method; procedure, shortened: as §5
Candida albicans [28] = assay: Potentiation of anidulafungin-induced antibiofilm activity against Candida albicans ATCC 10231 assessed as anidulafungin-fractional inhibitory concentration index by two dimensional checkerboard dilution method; procedure, shortened: as §5
Candida albicans [29] = assay: Antibiofilm activity against Candida albicans ATCC 24433 at 1 mM after 24 hrs by XTT reduction assay relative to control; set-up: scale not given: the % may be the effect or the level left; procedure, shortened: as §4
Candida albicans [30] = assay: Antibiofilm activity against Candida albicans ATCC 10231 at 0.1 uM to 100 mM after 48 hrs by XTT reduction assay relative to control; set-up: scale not given: the % may be the effect or the level left; procedure, shortened: as §4
Candida albicans [31] = assay: Antibiofilm activity against Candida albicans ATCC 24433 at 0.1 uM to 100 mM after 48 hrs by XTT reduction assay relative to control; set-up: scale not given: the % may be the effect or the level left; procedure, shortened: as §4
[32] = test system: Meyerozyma guilliermondii; assay: Antibiofilm activity against Candida guilliermondii ATCC 6260 at 0.2 mM after 24 hrs by XTT reduction assay relative to control; set-up: scale not given: the % may be the effect or the level left; procedure, shortened: as §4

SMILES	MIC (Candida albicans [7])	MIC (Nakaseomyces glabratus [14])	Ratio (Candida albicans [19])	MIC (Candida albicans [20]) [µM]	Ratio (Nakaseomyces glabratus [21])	fractional inhibitory concentration index (FICI) [22]	fractional inhibitory concentration index (FICI) (Candida albicans [24])	Activity (Candida albicans [25]) [%]	Activity (Candida albicans [26]) [%]	fractional inhibitory concentration index (FICI) (Candida albicans [27])	fractional inhibitory concentration index (FICI) (Candida albicans [28])	Activity (Candida albicans [30]) [%]	Activity (Candida albicans [31]) [%]	other results
CCCCCOc1ccc(-c2ccc(-c3ccc(C(=O)N[C@@H]4C[C@@H](O)[C@@H](O)NC(=O)[C@@H]5[C@@H](O)[C@@H](C)CN5C(=O)[C@H]([C@@H](C)O)NC(=O)[C@H]([C@H](O)[C@@H](O)c5ccc(O)cc5)NC(=O)[C@@H]5C[C@@H](O)CN5C(=O)[C@H]([C@H](C)O)NC4=O)cc3)cc2)cc1	2 µg/mL	2 µg/mL	–	–	–	–	–	–	–	–	–	–	–	MIC (Candida albicans [1]): 0.1 µg/mL; Ratio (Candida albicans [2]): 0.2; Activity (Candida albicans [3]): 29.31%; MIC [4]: 0.1 µg/mL; Activity (Candida albicans [5]): 33.98%; Ratio (Candida albicans [6]): 0.05; Ratio (Candida albicans [8]): 0.2; Ratio [9]: 0.2; MIC (Nakaseomyces glabratus [10]): 0.1 µg/mL; Ratio (Candida albicans [11]): 0.2; MIC (Nakaseomyces glabratus [12]): 0.1 µg/mL; MIC (Candida albicans [13]): 0.1 µg/mL; Ratio (Nakaseomyces glabratus [15]): 0.05; MIC (Candida albicans [16]): 0.1 µg/mL; MIC (Candida albicans [17]): 0.4 µg/mL; Ratio (Nakaseomyces glabratus [18]): 0.05
CC(=O)Oc1ccccc1C(=O)O [ASPIRIN]	200 µM	200 µM	0.05	10	0.05	0.15	0.1	51.74	44.72	0.1	0.1	49.21	–	Activity [23]: 43.25%; Activity (Candida albicans [29]): 48.75%
O=C([O-])Cc1ccccc1Nc1c(Cl)cccc1Cl.[Na+] [DICLOFENAC SODIUM]	100000 µM	100000 µM	0.05	5000	0.2	0.45	0.1	64.25	–	0.1	0.1	53.57	50.25	–
CC(C)Cc1ccc(C(C)C(=O)O)cc1 (configuration not stated) [IBUPROFEN]	1000 µM	200 µM	0.05	50	0.2	0.3	0.25	64.22	25.62	0.3	0.25	–	22.45	Activity [32]: 64.43%
